Measured values taken from ChEMBL document CHEMBL3600347, “Syntheses and in Vitro Antiplasmodial Activity of Aminoalkylated Chalcones and Analogues” (J Nat Prod, 2015).
pIC50: −log10 of the molar value.

Legend:
[1] = test system: Plasmodium falciparum; experiment: Antiplasmodial activity chloroquinone-sensitive Plasmodium falciparum D10 by parasite lactate dehydrogenase assay; type: functional, organism-based
Outline: (§1)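 Asexual erythrocytic P. falciparum stages kept in continuous culture (modified Trager–Jensen). Growth inhibition read by parasite lactate dehydrogenase assay (modified Makler). Samples run in triplicate on one or two separate occasions. IC50 from full dose–response curves by nonlinear curve fitting. Chloroquine served as internal standard to monitor conditions.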

[2] = test system: Plasmodium falciparum; experiment: Antiplasmodial activity chloroquinone-resistant Plasmodium falciparum Dd2 by parasite lactate dehydrogenase assay; type: functional, organism-based
Outline: (§2)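 Asexual erythrocyte-stage P. falciparum kept in continuous culture by a modified Trager–Jensen method. Growth inhibition was read by a modified Makler parasite lactate dehydrogenase assay. Samples were run in triplicate on one or two separate occasions, with chloroquine as internal standard. IC50 was taken from full dose–response curves by nonlinear curve fitting.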

[3] = test system: CHO; experiment: Cytotoxicity against CHO cells by MTT assay; type: cell-based, Cricetulus griseus
Outline: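 Chinese hamster ovary cells; viability by MTT assay (modified Mosmann). Samples prepared as for antiplasmodial testing. Emetine reference in every experiment, started at 100 μg/mL and serially diluted 10-fold in complete medium to six concentrations, lowest 0.001 μg/mL. IC50 from dose–response curves.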

[4] = Selectivity index, ratio of IC50 for CHO cells to IC50 for chloroquinone-sensitive Plasmodium falciparum D10; details: hamster, CHO cells versus Plasmodium falciparum D10
[5] = test system: Plasmodium falciparum; experiment: Antiplasmodial activity chloroquinone-sensitive Plasmodium falciparum NF54 by parasite lactate dehydrogenase assay; type: functional, organism-based; outline: as §1
[6] = Selectivity index, ratio of IC50 for CHO cells to IC50 for chloroquinone-sensitive Plasmodium falciparum D10; type: toxicity, cell-based; details: hamster; for selectivity ratio: CHO cells versus Plasmodium falciparum D10, read-out: Ratio IC50; for Ratio IC50: cho
Outline: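 Selectivity index computed as CHO-cell IC50 (MTT) divided by P. falciparum IC50 from the pLDH assay, for a representative subset of compounds.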

[7] = test system: Plasmodium falciparum; experiment: Resistance index, ratio of IC50 for chloroquinone-resistant Plasmodium falciparum Dd2 to IC50 for chloroquinone-sensitive Plasmodium falciparum D10; type: functional
[8] = test system: Plasmodium falciparum; experiment: Antiplasmodial activity chloroquinone-resistant Plasmodium falciparum K1 by parasite lactate dehydrogenase assay; type: functional, organism-based; outline: as §2
[9] = test system: Plasmodium falciparum; experiment: Resistance index, ratio of IC50 for […] to IC50 for chloroquinone-[…] Plasmodium falciparum K1; type: functional

COc1ccc(CCCc2cccc(O)c2)cc1
pIC50 ([1]; Plasmodium falciparum, D10): < 4.52

Cc1ccc(C(=O)/C=C/c2ccc(CN3CCCCC3)c(O)c2)cc1
pIC50 ([1]; Plasmodium falciparum, D10): < 5.52

COc1ccc(C(=O)/C=C/c2ccc(O)c(CN(C)C)c2)cc1
pIC50 ([1]; Plasmodium falciparum, D10): < 5.52

CCc1ccc(C(=O)/C=C/c2ccc(CN3CCCCC3)c(O)c2)cc1
pIC50 [2]: 6.68 | pIC50 ([3]; Cricetulus griseus, CHO): 5.18 | selectivity ratio [4]: 47 | pIC50 ([1]; Plasmodium falciparum, D10): 6.85

CN1CCN(Cc2ccc(CCCc3ccccc3)cc2O)CC1
pIC50 ([5]; Plasmodium falciparum, NF54): 6.10

O=C(CCc1ccc(CN2CCCCC2)c(O)c1)c1ccc(F)cc1
pIC50 ([5]; Plasmodium falciparum, NF54): 6.59

Cl.Oc1cc(CCCc2ccc(F)cc2)ccc1CN1CCCCC1
pIC50 [2]: 7.70 | pIC50 ([3]; Cricetulus griseus, CHO): 3.79 | pIC50 [1]: 7.52 | selectivity ratio [6]: 5830 | Ratio IC50 [7]: 0.79

CC(C)Nc1ccc(CCCc2ccc(CN3CCCCC3)c(O)c2)cc1
pIC50 ([5]; Plasmodium falciparum, NF54): 6.74

Cc1ccc(CCCc2ccc(CN3CCCCC3)c(O)c2)cc1
pIC50 [2]: 6.57 | pIC50 ([3]; Cricetulus griseus, CHO): 5.31 | pIC50 ([1]; Plasmodium falciparum, D10): 7.05 | selectivity ratio [6]: 56 | Ratio IC50 [7]: 3.06

CCN1CCN(Cc2ccc(CCCc3ccccc3)cc2O)CC1
pIC50 ([5]; Plasmodium falciparum, NF54): 6.39

NC(=O)c1ccc(CCCc2ccccc2)cc1
pIC50 ([5]; Plasmodium falciparum, NF54): < 5.40

COc1ccc(C(=O)/C=C/c2ccc(CN(C)C)c(O)c2)cc1
pIC50 ([1]; Plasmodium falciparum, D10): 5.60

O=C(/C=C/c1ccc(CN2CCCCC2)c(O)c1)c1ccc(Br)cc1
pIC50 [2]: 6.68 | pIC50 ([3]; Cricetulus griseus, CHO): 5.14 | pIC50 ([1]; Plasmodium falciparum, D10): 6.82 | selectivity ratio [6]: 50

CCN1CCN(Cc2ccc(/C=C/C(=O)c3ccc(OC)cc3)cc2O)CC1
pIC50 ([1]; Plasmodium falciparum, D10): 5.56

COc1ccc(C(=O)/C=C/c2ccc(CN3CCOCC3)c(O)c2)cc1
pIC50 ([1]; Plasmodium falciparum, D10): 5.31

COc1ccc(C(=O)/C=C/c2ccc(CN3CCCCC3)c(O)c2)cc1
pIC50 ([3]; Cricetulus griseus, CHO): 3.71 | pIC50 ([1]; Plasmodium falciparum, D10): 6.08 | selectivity ratio [6]: 237

Oc1ccccc1CN1CCCCC1
pIC50 ([5]; Plasmodium falciparum, NF54): < 5.30

c1ccc(CN2CCCCC2)cc1
pIC50 ([5]; Plasmodium falciparum, NF54): < 5.30

CC(=O)CCc1ccc(CN2CCCCC2)c(O)c1
pIC50 ([5]; Plasmodium falciparum, NF54): 5.77

O=C(CCc1ccc(CN2CCCCC2)c(O)c1)c1cccs1
pIC50 [2]: 6.57 | pIC50 ([3]; Cricetulus griseus, CHO): 3.77 | pIC50 ([1]; Plasmodium falciparum, D10): 6.72 | selectivity ratio [6]: 895

Oc1cc(CCc2ccccc2)ccc1CN1CCCCC1
pIC50 ([5]; Plasmodium falciparum, NF54): 6.92

Oc1cc(CCCc2ccccc2)ccc1CN1CCCCC1
pIC50 ([5]; Plasmodium falciparum, NF54): 6.85

COc1ccc(C(=O)/C=C/c2ccc(O)c(CN3CCN(C)CC3)c2)cc1
pIC50 ([1]; Plasmodium falciparum, D10): 5.42

COc1ccc(C(=O)/C=C/c2cc(CN3CCCCC3)c(O)c(OC)c2)cc1
pIC50 ([1]; Plasmodium falciparum, D10): 5.55

Oc1ccc(CCCc2ccc(C(F)(F)F)cc2)cc1CN1CCCCC1 [listing 1 of 2 here]
pIC50 [2]: 7.52 | pIC50 ([1]; Plasmodium falciparum, D10): 8.00 | Ratio IC50 [7]: 5.8

COc1ccc(C(=O)/C=C/c2ccc(CN3CCCC3)c(O)c2)cc1
pIC50 ([1]; Plasmodium falciparum, D10): 5.24

Oc1cc(CCCc2ccc3ccccc3c2)ccc1CN1CCCCC1
pIC50 ([5]; Plasmodium falciparum, NF54): 7.40

O=C(CCc1ccc(CN2CCCCC2)c(O)c1)c1ccc[nH]1
pIC50 ([1]; Plasmodium falciparum, D10): < 5.52

O=C(/C=C/c1ccc(CN2CCCCC2)c(O)c1)c1cccs1
pIC50 ([1]; Plasmodium falciparum, D10): 5.56

O=C(/C=C/c1cccc(O)c1)c1ccccc1 [3-HYDROXY CHALCONE]
pIC50 ([1]; Plasmodium falciparum, D10): 4.80

Oc1cc(CCCc2ccc(CCCc3ccc(CN4CCCCC4)c(O)c3)cc2)ccc1CN1CCCCC1
pIC50 ([5]; Plasmodium falciparum, NF54): 7.22

Oc1cc(CCCc2ccccc2)ccc1CN1CCNCC1
pIC50 ([5]; Plasmodium falciparum, NF54): 5.55

CC[C@H]1CN2CCc3cc(OC)c(OC)cc3[C@@H]2C[C@@H]1C[C@H]1NCCc2cc(OC)c(OC)cc21 [EMETINE]
pIC50 ([3]; Cricetulus griseus, CHO): 7.52

O=C(/C=C/c1ccc(O)c(CN2CCCCC2)c1)c1ccc(C(F)(F)F)cc1
pIC50 [2]: 6.70 | pIC50 ([3]; Cricetulus griseus, CHO): 5.09 | pIC50 ([1]; Plasmodium falciparum, D10): 6.77 | selectivity ratio [6]: 49

Oc1cc(CCCc2cccs2)ccc1CN1CCCCC1
pIC50 ([5]; Plasmodium falciparum, NF54): 7.30 | pIC50 [8]: 7.70 | Ratio IC50 [9]: 0.48

COc1ccc(CCCc2ccc(CN3CCCCC3)c(O)c2)cc1.Cl
pIC50 [2]: 7.15 | pIC50 ([3]; cho): 3.67 | pIC50 [1]: 7.15 | Ratio IC50 [6]: 3063 | Ratio IC50 [7]: 1

O=C(/C=C/c1ccc(CN2CCCCC2)c(O)c1)c1ccccn1
pIC50 ([1]; Plasmodium falciparum, D10): 5.86

O=C(/C=C/c1ccc(CN2CCCC2)c(O)c1)c1ccccc1
pIC50 ([1]; Plasmodium falciparum, D10): 5.18

CCc1ccc(CCCc2ccc(CN3CCCCC3)c(O)c2)cc1 [listing 1 of 2 here]
pIC50 [5]: 7.22

Oc1cc(CCCc2ccccc2)ccc1CN1CCOCC1
pIC50 ([5]; Plasmodium falciparum, NF54): 6.12

COc1ccc(C(=O)/C=C/c2cccc(O)c2)cc1
pIC50 ([1]; Plasmodium falciparum, D10): 4.95

Oc1ccc(CCCc2ccc(C(F)(F)F)cc2)cc1CN1CCCCC1 [listing 2 of 2 here]
pIC50 ([5]; Plasmodium falciparum, NF54): 6.55

Cl.Oc1cc(CCCc2ccccc2)ccc1CN1CCCCC1
pIC50 [2]: 7.52 | pIC50 ([3]; Cricetulus griseus, CHO): 3.79 | pIC50 ([1]; Plasmodium falciparum, D10): 7.70 | selectivity ratio [6]: 7030 | Ratio IC50 [7]: 1.35

Oc1cc(CCCc2ccccc2)ccc1CN1CCCC1
pIC50 ([5]; Plasmodium falciparum, NF54): 7.40

Cc1ccc(S(=O)(=O)Oc2cc(CCCc3ccc(F)cc3)ccc2CN2CCCCC2)cc1
pIC50 ([5]; Plasmodium falciparum, NF54): < 5.70

CCc1ccc(CN2CCCCC2)c(O)c1
pIC50 ([5]; Plasmodium falciparum, NF54): 5.98

COc1ccc(CCCc2cc(O)c(CN3CCCCC3)cc2CN2CCCCC2)cc1
pIC50 [2]: 7.10 | pIC50 ([3]; Cricetulus griseus, CHO): 3.70 | pIC50 ([1]; Plasmodium falciparum, D10): 7.22 | selectivity ratio [6]: 3510 | Ratio IC50 [7]: 1.47

Oc1ccc(CCCc2ccccc2)cc1CN1CCCCC1
pIC50 ([5]; Plasmodium falciparum, NF54): 7.22

CC(C)Nc1ccc(CCCc2cccc(O)c2)cc1
pIC50 ([5]; Plasmodium falciparum, NF54): < 5.52

COc1ccc(CCCc2ccc(CN3CCCCC3)c(O)c2)cc1
pIC50 ([3]; cho): 4.16 | pIC50 [1]: 6.68 | Ratio IC50 [6]: 332

O=C(/C=C/c1ccc(CN2CCCCC2)c(O)c1)c1ccc(F)cc1
pIC50 [2]: 6.15 | pIC50 ([3]; Cricetulus griseus, CHO): 4.11 | pIC50 ([1]; Plasmodium falciparum, D10): 7.00 | selectivity ratio [6]: 796

CN(C)Cc1ccc(CCCc2ccccc2)cc1O
pIC50 ([5]; Plasmodium falciparum, NF54): 7.05

Oc1cc(CCCc2ccc(F)cc2)ccc1CN1CCCCC1
pIC50 [1]: 7.15

O=C(/C=C/c1ccc(CN2CCCCC2)c(O)c1)c1ccc[nH]1
pIC50 ([1]; Plasmodium falciparum, D10): 5.62

CCc1ccc(CCCc2ccc(CN3CCCCC3)c(O)c2)cc1 [listing 2 of 2 here]
pIC50 [5]: 6.74 | pIC50 ([3]; Cricetulus griseus, CHO): 4.60 | selectivity ratio [4]: 138

Oc1cc(CCCc2ccc(-c3ccccc3)cc2)ccc1CN1CCCCC1
pIC50 ([5]; Plasmodium falciparum, NF54): 7.10
